Where a chain is given by its changes, count along the chain named. Like-named read-outs stand apart in the source and are kept apart here.
What was measured:
[1] = biological target: T1, CLC-0 E166C mutant (E127/K519) (Torpedo marmorata, UniProt P21564, C212S/E166C); assay type: cell-based; settings: for IC50: read-out: Apparent affinity (K1/2)
T1 sequence (P21564 1-805 E166C/C212S): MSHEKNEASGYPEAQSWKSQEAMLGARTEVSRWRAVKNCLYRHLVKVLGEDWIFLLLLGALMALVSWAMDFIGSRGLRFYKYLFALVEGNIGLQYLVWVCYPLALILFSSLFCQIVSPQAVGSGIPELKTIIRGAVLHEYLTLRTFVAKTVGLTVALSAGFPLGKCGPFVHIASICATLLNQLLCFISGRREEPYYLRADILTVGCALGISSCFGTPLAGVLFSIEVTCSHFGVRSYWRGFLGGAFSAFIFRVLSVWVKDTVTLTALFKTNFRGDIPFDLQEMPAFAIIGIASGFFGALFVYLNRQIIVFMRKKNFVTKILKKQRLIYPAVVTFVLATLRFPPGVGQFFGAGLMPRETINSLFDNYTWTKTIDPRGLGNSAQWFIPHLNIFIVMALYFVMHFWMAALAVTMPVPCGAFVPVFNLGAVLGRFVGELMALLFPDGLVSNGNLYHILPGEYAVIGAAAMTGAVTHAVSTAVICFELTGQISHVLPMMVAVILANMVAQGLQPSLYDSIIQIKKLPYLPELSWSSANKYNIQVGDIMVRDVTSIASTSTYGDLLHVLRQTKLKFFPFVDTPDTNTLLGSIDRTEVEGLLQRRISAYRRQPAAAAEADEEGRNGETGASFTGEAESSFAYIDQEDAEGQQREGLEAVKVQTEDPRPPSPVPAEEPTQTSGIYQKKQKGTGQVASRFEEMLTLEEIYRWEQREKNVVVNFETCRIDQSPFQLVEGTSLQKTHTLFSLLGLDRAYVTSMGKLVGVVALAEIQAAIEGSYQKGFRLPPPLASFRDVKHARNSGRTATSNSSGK
Summary of the method: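 CLC-0 mutants in the C212S background were transfected into HEK293 cells with lipofectamine and recorded 1–3 d later as excised inside-out patches. Both sides held 130 mM NaCl, 5 mM MgCl2, 10 mM HEPES and 1 mM EGTA, pH 7.4. CPA was perfused continuously onto the cytoplasmic face. Steady-state current over the last 10 ms was normalized to bracketing blocker-free controls and fitted to a Langmuir function for K1/2. Values are mean ± SEM of ~4–6 patches.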

CLC-0 E166A mutant = biological target: T2, CLC-0 E166A mutant (Torpedo marmorata, UniProt P21564, C212S/E166A); assay type: cell-based; settings: for IC50: read-out: Apparent affinity (K1/2)
T2 sequence (P21564 1-805 E166A/C212S): T1 sequence (P21564 1-805 E166C/C212S) with C166A
Summary of the method: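 HEK293 cells expressed C212S-background CLC-0 mutants and were recorded 1–3 d post-transfection as inside-out patches in symmetrical 130 mM NaCl, 10 mM HEPES, pH 7.4. CPA, fatty acids or alkyl sulfates flowed continuously on the cytoplasmic side. C10–C12 compounds were diluted into bath solution from 10 mM DMSO stocks. Test steps ran from +80 to −160 mV after a +80 mV prepulse. Steady-state current was normalized to the mean of pre- and post-blocker controls, and a Langmuir K1/2 was taken at each voltage from ~4–6 patches.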

Molecule `O=C(O)COc1ccc(Cl)cc1` [CPA, p-chlorophenoxy acetate] has a block of current ([1]; 0.3 mM CPA, −160 mV) greater than 90%, an IC50 ([1]; −40 mV) of 581 ± 94 µM and an IC50 ([1]; −60 mV) of 349 ± 15 µM. It also gave an IC50 ([1]; −80 mV) of 186 ± 7 µM, an IC50 ([1]; −100 mV) of 104 ± 3 µM and an IC50 ([1]; −120 mV) of 61 ± 2 µM. For the same molecule, the IC50 ([1]; −140 mV) was 38 ± 1 µM, the IC50 ([1]; −160 mV) was 26 ± 1 µM and the apparent koff ([1]; −160 mV) was 17.2 s⁻¹. It also gave an apparent kon ([1]; −160 mV) of 630000 M⁻¹ s⁻¹, a block of current (CLC-0 E166A mutant; 10 μM) of roughly 50% and an inhibition of current (CLC-0 E166A mutant; 300 μM CPA, −160 mV) of roughly 95%. The IC50 (CLC-0 E166A mutant; −40 mV) was 337 ± 19 µM, the IC50 (CLC-0 E166A mutant; −60 mV) was 162 ± 9 µM and the IC50 (CLC-0 E166A mutant; −80 mV) was 82 ± 4 µM. For the same molecule, the IC50 (CLC-0 E166A mutant; −100 mV) was 46 ± 2 µM, the IC50 (CLC-0 E166A mutant; −120 mV) was 25 ± 2 µM and the IC50 (CLC-0 E166A mutant; −140 mV) was 15 ± 1 µM. The IC50 (CLC-0 E166A mutant; −160 mV) was 10 ± 1 µM and the “saturated value of 1/τ of current inhibition” value (CLC-0 E166A mutant; voltage step +80 to −160 mV) was 1561 s⁻¹.

`CCCCCCCC(=O)O` [octanoate] was tested, and the IC50 ([1]; −40 mV) was 88.5 ± 17.1 µM, the IC50 ([1]; −60 mV) was 43.1 ± 6.4 µM and the IC50 ([1]; −80 mV) was 20.7 ± 3.4 µM. For the same molecule, the IC50 ([1]; −100 mV) was 10.2 ± 1.8 µM, the IC50 ([1]; −120 mV) was 5.6 ± 1.1 µM and the IC50 ([1]; −140 mV) was 3.5 ± 0.8 µM. For the same molecule, the IC50 ([1]; −160 mV) was 2 ± 0.5 µM, the IC50 (CLC-0 E166A mutant; −40 mV) was 64.3 ± 3.7 µM and the IC50 (CLC-0 E166A mutant; −60 mV) was 29.7 ± 1.4 µM. For the same molecule, the IC50 (CLC-0 E166A mutant; −80 mV) was 15.7 ± 0.7 µM, the IC50 (CLC-0 E166A mutant; −100 mV) was 8.2 ± 0.2 µM and the IC50 (CLC-0 E166A mutant; −120 mV) was 4.7 ± 0.2 µM. The IC50 (CLC-0 E166A mutant; −140 mV) was 2.8 ± 0.2 µM, the IC50 (CLC-0 E166A mutant; −160 mV) was 1.9 ± 0.1 µM and the “K1/2 (range in words)” value (CLC-0 E166A mutant; −140 mV (Fig. 10 C)) was “low μM range”.

Source: PMC2606940 (The Journal of General Physiology, 2009)
